Hits are enriched below; roughly 2.7% of the tested compounds scored in any of these assays.
CHO parental Ca: counter-screen for OX1R antagonists: effect in parental CHO cells. parental CHO-K1, ATP-induced calcium, Fluo-8 fluorescence. inhibition, % at 5.6 µM. 0.63% of 330,000 active;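 active = inhibition above that plate's mean sample inhibition plus 3 SD, cut at about 26% in these data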;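 also: 0% = ATP-challenged DMSO wells and 100% = DMSO wells without ATP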
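test system = CHO parental line | reagent = ATP stimulus | measured by = intracellular calcium via Fluo-8 no-wash fluorescent dye | control set = ATP and no-ATP DMSO wells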
OXTR potentiate: potentiators of human oxytocin receptor | CHO-OTR cells, Fluo-8 calcium fluorescence, potentiator mode; 0% = oxytocin EC15, 100% = EC100 | activation, % at 3 µM | P30559 | 0.061% of 320,000 active;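 active = activation above that plate's cutoff, the mean activation of tested compounds plus 3 SD, cut at about 6.6% in these data, passing the limit was not always enough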;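 also: 100% uses oxytocin at 75 nM as the full agonist control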
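Measured by – Fluo-8 calcium dye fluorescence · Test system – human OTR in CHO cells · Dosing – one concentration, 3.0 µM compound · Controls – EC15 oxytocin alone as 0%, 75 nM oxytocin as 100% · Evaluation – normalized max/min fluorescence ratio, % activation · Timing – 6 min pre-incubation, 100 s read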
OX1R antag-1: blocks the human orexin 1 receptor; CHO/OX1R cells, Fluo-8 calcium fluorescence, orexin A; inhibition, % at 5 µM; 0.43% of 330,000 active;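 active = inhibition above its plate's threshold, mean inhibition of all tested compounds on the plate plus 3 SD, cut at about 37% in these data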;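 also: 0% = orexin A challenge wells and 100% = SB-334867-A antagonist wells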
Target sequence (O43613 whole entry, looked up): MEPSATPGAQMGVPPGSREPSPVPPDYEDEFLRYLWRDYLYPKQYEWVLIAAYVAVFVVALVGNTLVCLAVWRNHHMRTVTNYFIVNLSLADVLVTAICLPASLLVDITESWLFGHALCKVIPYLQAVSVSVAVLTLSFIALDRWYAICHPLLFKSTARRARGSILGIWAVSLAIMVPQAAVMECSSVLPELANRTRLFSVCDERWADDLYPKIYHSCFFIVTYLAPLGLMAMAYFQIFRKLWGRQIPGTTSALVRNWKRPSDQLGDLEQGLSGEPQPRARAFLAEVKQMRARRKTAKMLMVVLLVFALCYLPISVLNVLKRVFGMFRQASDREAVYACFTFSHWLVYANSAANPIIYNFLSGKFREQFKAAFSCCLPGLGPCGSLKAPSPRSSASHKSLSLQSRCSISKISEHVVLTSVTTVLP
OX1R antag-2: OX1R (human) antagonism. O43613. OX1R-expressing cells, FRET antagonist read-out. inhibition, % at 6.6 µM. 1.8% of 330,000 active. AID 485270; in the data active = inhibition mostly above about 38%, no sharp cut-off; inactive = mostly below about 40%;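 also: 0% = agonist challenge alone and 100% = reference antagonist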
OXTR agonist: agonists of human oxytocin receptor; CHO-OTR cells, Fluo-8 calcium fluorescence; normalized: DMSO 0%, oxytocin 100%; activation, % at 3 µM; P30559; 0.32% of 320,000 active;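 active = activation above the mean of all tested compounds plus 3 SD, cutoff set per screening run, cut at about 20% in these data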;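 also: peak over basal fluorescence ratio from a 100 s FLIPR kinetic read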
V1R ag counter: activates human V1a receptor in oxytocin agonist counter-screen; P37288; CHO-V1R cells, Fluo-8 calcium fluorescence, agonist mode; 0% DMSO, 100% 3 nM vasopressin; activation, % at 3 µM; 0.25% of 320,000 active; AID 2797;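 active = activation above the mean activation of all tested compounds plus 3 SD, per screening run, cut at about 20% in these data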;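 also: signal is peak over basal fluorescence ratio across a 100 second FLIPR read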
Numbers without * were called inactive.

For O=C(NCCc1ccccc1)c1cccc(N2CCCC2=O)c1 the results were CHO parental Ca -12, OXTR potentiate -1, OX1R antag-1 -22, OX1R antag-2 -2, OXTR agonist 1 and V1R ag counter 1.
For O=C(COC(=O)c1cc(S(=O)(=O)Nc2ccccc2Cl)ccc1O)Nc1ccc(F)c(F)c1F the results were CHO parental Ca -6, OXTR potentiate -10, OX1R antag-1 16, OX1R antag-2 34*, OXTR agonist 9 and V1R ag counter 9.
Screening CC(=O)c1ccc(N2CCN(C(=O)c3cc(S(=O)(=O)N4CCOCC4)ccc3C)CC2)cc1 returned CHO parental Ca -17, OXTR potentiate 1, OX1R antag-1 -14, OX1R antag-2 1, OXTR agonist 2 and V1R ag counter 1.
Screening CCCCNCC#CCOc1cc(C)ccc1C(C)C returned CHO parental Ca -7, OXTR potentiate -9, OX1R antag-1 -16, OX1R antag-2 3, OXTR agonist 2 and V1R ag counter 2.
For COc1ccc(Br)cc1C(=O)Nc1cccc(-c2nnc(-c3ccco3)o2)c1 the results were CHO parental Ca 1, OXTR potentiate 3, OX1R antag-1 -13, OX1R antag-2 5, OXTR agonist 1 and V1R ag counter 0.
`O=C(N/C(=C/c1ccc([N+](=O)[O-])cc1)C(=O)N1CCOCC1)c1ccco1` gave CHO parental Ca -2, OXTR potentiate -9, OX1R antag-1 -12, OX1R antag-2 74*, OXTR agonist 0 and V1R ag counter 1.
`Cc1scc(C(=O)N/N=C/c2ccc([N+](=O)[O-])o2)c1C` gave CHO parental Ca -5, OXTR potentiate -5, OX1R antag-1 -18, OX1R antag-2 51*, OXTR agonist -1 and V1R ag counter -1.
`CCOc1ccc(-c2nn3c(-c4ccccc4)nnc3s2)cc1` gave CHO parental Ca -14, OXTR potentiate -1, OX1R antag-1 -1, OX1R antag-2 64*, OXTR agonist 0 and V1R ag counter 0.
`COc1ccc(-c2c(=O)n(OC)c3ccccc3[n+]2[O-])cc1OC` gave CHO parental Ca -7, OXTR potentiate 1, OX1R antag-1 -17, OX1R antag-2 44*, OXTR agonist -1 and V1R ag counter 1.
For COc1ccc(CCNC(=O)c2ccc3c(c2)N(Cc2ccccc2)CCS3)cc1OC the results were CHO parental Ca -4, OXTR potentiate -5, OX1R antag-1 -12, OX1R antag-2 57*, OXTR agonist -3 and V1R ag counter -1.
For O=S(=O)(c1ccc(Oc2ccc(S(=O)(=O)N(CCO)CCO)cc2)cc1)N(CCO)CCO the results were CHO parental Ca -7, OXTR potentiate -1, OX1R antag-1 -3, OX1R antag-2 5, OXTR agonist 1 and V1R ag counter 0.
`CCCC(C(=O)Nc1ccc(S(=O)(=O)N2CCOCC2)cc1)c1ccccc1` (centres undefined) gave CHO parental Ca 11, OXTR potentiate -16, OX1R antag-1 28, OX1R antag-2 5, OXTR agonist 28* and V1R ag counter 20*.
For Cc1cccc(Sc2ccc([N+](=O)[O-])cc2[N+](=O)[O-])n1 the results were CHO parental Ca -4, OXTR potentiate 3, OX1R antag-1 -25, OX1R antag-2 50, OXTR agonist -1 and V1R ag counter 1.
`Cc1nnc(SCC(=O)NC2CCCC2)n1C(C)C` gave CHO parental Ca 0, OXTR potentiate 1, OX1R antag-1 -1, OX1R antag-2 7, OXTR agonist 0 and V1R ag counter 1.
O=C(Nc1nc2ccccc2s1)C1CCN(S(=O)(=O)c2cc([N+](=O)[O-])ccc2Cl)CC1 was read as CHO parental Ca 80*, OXTR potentiate -6, OX1R antag-1 51*, OX1R antag-2 84*, OXTR agonist 5 and V1R ag counter 5.
O=C(OCc1ccccn1)c1ccc(COc2ccc3ccccc3c2)o1 was read as CHO parental Ca 48*, OXTR potentiate -28, OX1R antag-1 40, OX1R antag-2 5, OXTR agonist 5 and V1R ag counter 6.
`Cc1ccc(S(=O)(=O)N2CCC(C(=O)NCc3ccncc3)CC2)cc1` gave CHO parental Ca -7, OXTR potentiate 2, OX1R antag-1 -20, OX1R antag-2 18, OXTR agonist 0 and V1R ag counter 0.
For CCOc1cc(/C=C2\CCC/C(=C\c3cc(Cl)c(O)c(OCC)c3)C2=O)cc(Cl)c1O the results were CHO parental Ca 21, OXTR potentiate -19, OX1R antag-1 29, OX1R antag-2 75*, OXTR agonist 1 and V1R ag counter 4.
For Cc1ccc(/C=N/NC(=O)c2nnn(-c3nonc3N)c2-c2cccs2)cc1 the results were CHO parental Ca -28, OXTR potentiate -10, OX1R antag-1 -64, OX1R antag-2 9, OXTR agonist 56* and V1R ag counter 42*.
CCN(CC)c1ccc(/C=C/C(=O)C2C(=O)C=C(C)OC2=O)cc1 (centres undefined) was read as CHO parental Ca 75*, OXTR potentiate -29, OX1R antag-1 98*, OX1R antag-2 14, OXTR agonist 158* and V1R ag counter 141*.
CC(Oc1ccccc1)C(=O)Nc1nnc(S(=O)(=O)N(C)c2ccccc2)s1 (centres undefined) was read as CHO parental Ca -2, OXTR potentiate -8, OX1R antag-1 -7, OX1R antag-2 59, OXTR agonist 4 and V1R ag counter 10.
Screening N#Cc1ccc(-c2nc3ccc(Br)cc3c(=O)n2O)cc1 returned CHO parental Ca -9, OXTR potentiate -1, OX1R antag-1 -21, OX1R antag-2 8, OXTR agonist 1 and V1R ag counter 1.
COc1ccc(-n2c(C)cc(C(=O)COC(=O)c3ccc(O)cc3O)c2C)cc1 was read as CHO parental Ca 33*, OXTR potentiate -10, OX1R antag-1 45*, OX1R antag-2 18, OXTR agonist 5 and V1R ag counter 6.
`COc1ccc(-c2csc3ncnc(N4CCN(S(=O)(=O)c5ccc(C)cc5)CC4)c23)cc1` gave CHO parental Ca -26, OXTR potentiate 0, OX1R antag-1 -46, OX1R antag-2 2, OXTR agonist -1 and V1R ag counter 0.
Screening Clc1ccc2nc(-c3cccc(SC4CCCCC4)c3)c(NCc3ccccc3)n2c1 returned CHO parental Ca -30, OXTR potentiate -13, OX1R antag-1 -24, OX1R antag-2 25, OXTR agonist -2 and V1R ag counter 0.
`CCN(CC)C1=CC2=CC(=C(C#N)C#N)CCC2CC1` (centres undefined) gave CHO parental Ca 99*, OXTR potentiate -21, OX1R antag-1 107*, OX1R antag-2 28, OXTR agonist 807* and V1R ag counter 750*.

Screens from PubChem BioAssay.
